Ki and Ratio data for 25 molecules are collected here from ChEMBL document CHEMBL1126779, “Antagonism of 1-(2,5-dimethoxy-4-methylphenyl)-2-aminopropane stimulus with a newly identified 5-HT2- versus 5-HT1C-selective antagonist” (J Med Chem, 1993).

In test [1] the target is T1, 5-hydroxytryptamine receptor 2C (Rattus norvegicus, UniProt P08909).
T1 sequence (P08909 whole entry): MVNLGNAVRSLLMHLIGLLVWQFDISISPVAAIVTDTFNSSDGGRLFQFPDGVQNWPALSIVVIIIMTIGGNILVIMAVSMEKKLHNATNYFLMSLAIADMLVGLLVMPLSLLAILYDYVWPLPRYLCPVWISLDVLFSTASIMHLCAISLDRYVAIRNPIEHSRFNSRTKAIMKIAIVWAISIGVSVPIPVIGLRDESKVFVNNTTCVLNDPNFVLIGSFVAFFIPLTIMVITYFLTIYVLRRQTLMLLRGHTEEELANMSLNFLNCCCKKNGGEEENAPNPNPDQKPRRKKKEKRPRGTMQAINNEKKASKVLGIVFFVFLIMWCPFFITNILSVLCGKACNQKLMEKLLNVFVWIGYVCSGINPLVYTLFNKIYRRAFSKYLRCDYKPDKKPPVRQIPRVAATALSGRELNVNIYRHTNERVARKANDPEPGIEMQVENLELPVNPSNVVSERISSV
The test can be described thus: Tested for binding affinity against 5-hydroxytryptamine 1C receptor from rat frontal cortical regions using [3H]mesulergine as radioligand. In short, it runs like this: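 Rat frontal cortex homogenate (male Sprague-Dawley) was washed and preincubated 15 min at 37 °C in 50 mM Tris HCl, 0.5 mM EDTA, 10 mM MgCl2, pH 7.4, with 0.1% ascorbate and 10^-6 M pargyline. Nonspecific binding was set with 1.0 µM mianserin. Tubes ran 15 min at 37 °C in triplicate before filtration.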

Test [2] has as its target Serotonin 2 (5-HT2) receptor (Rattus norvegicus) (UniProt P30994+P08909+P14842). As to the kind of experiment: Selectivity ratio, Ki against 5-HT1C versus 5-HT2. The class given is protein assay. The method in brief: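 Rat frontal cortex homogenate (male Sprague-Dawley) was washed and preincubated 15 min at 37 °C in 50 mM Tris HCl, 0.5 mM EDTA, 10 mM MgCl2, pH 7.4, with 0.1% ascorbate and 10^-6 M pargyline. […] Nonspecific binding was set with 1.0 µM mianserin. Tubes ran 15 min at 37 °C in triplicate before filtration.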

Test [3] has as its target T2, 5-hydroxytryptamine receptor 1A (Rattus norvegicus, UniProt P19327).
T2 sequence (P19327 whole entry): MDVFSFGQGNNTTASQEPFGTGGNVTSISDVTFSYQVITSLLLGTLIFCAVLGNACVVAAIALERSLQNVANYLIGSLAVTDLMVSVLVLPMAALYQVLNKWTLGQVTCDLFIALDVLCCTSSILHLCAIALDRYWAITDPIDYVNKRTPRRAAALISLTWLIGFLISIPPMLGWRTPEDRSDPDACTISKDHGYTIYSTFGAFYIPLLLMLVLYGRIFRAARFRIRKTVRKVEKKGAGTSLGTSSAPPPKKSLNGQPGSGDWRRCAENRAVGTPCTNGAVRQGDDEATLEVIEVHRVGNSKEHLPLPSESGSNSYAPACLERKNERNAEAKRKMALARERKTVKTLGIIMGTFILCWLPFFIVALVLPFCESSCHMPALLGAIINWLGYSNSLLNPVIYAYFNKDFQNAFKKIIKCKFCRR
The test can be described thus: Tested for binding affinity against 5-hydroxytryptamine 1A receptor from rat frontal cortical regions using [3H]8-OH-DPAT as radioligand.

Test [4] concerns the target Serotonin 2 (5-HT2) receptor (Rattus norvegicus, UniProt P30994+P08909+P14842). The test can be described thus: Tested for binding affinity against 5-hydroxytryptamine 2 receptor from rat frontal cortical regions using [3H]ketanserin as radioligand. The class given is protein assay. The method in brief: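 Frontal cortex from male Sprague-Dawley rats was homogenized in Tris HCl/EDTA/MgCl2 buffer, pH 7.4, containing ascorbate and pargyline. Each triplicate tube held 5 mg wet tissue and 0.4 nM [3H]ketanserin, with nonspecific binding defined by 1.0 µM cinanserin. Incubation was 15 min at 37 °C, then glass-fiber filtration and an ice-cold wash. IC50 was converted to Ki using radioligand KD from saturation experiments.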

The target in a further test is D(1A) dopamine receptor (Mus musculus, UniProt Q61616). The test can be described thus: Tested for binding affinity against dopamine receptor D1.
The next test deals with D(2) dopamine receptor (Homo sapiens, UniProt P14416). As to the kind of experiment: Tested for binding affinity against dopamine receptor D2.
D(2) dopamine receptor, sequence (P14416 whole entry): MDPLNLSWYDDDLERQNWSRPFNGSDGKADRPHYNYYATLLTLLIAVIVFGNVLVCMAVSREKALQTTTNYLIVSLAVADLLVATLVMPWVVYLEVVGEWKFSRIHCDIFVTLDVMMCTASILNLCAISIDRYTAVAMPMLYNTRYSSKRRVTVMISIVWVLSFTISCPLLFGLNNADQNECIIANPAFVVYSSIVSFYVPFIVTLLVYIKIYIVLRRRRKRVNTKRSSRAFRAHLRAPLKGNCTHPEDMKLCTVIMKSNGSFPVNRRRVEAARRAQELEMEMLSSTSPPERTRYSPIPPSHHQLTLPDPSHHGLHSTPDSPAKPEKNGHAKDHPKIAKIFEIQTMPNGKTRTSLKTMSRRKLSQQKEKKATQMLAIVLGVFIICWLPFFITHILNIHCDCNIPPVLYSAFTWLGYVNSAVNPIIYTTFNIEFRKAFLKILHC

Serotonin 2 (5-HT2) receptor (Rattus norvegicus), sequence (P14842 whole entry, looked up, one chain of several): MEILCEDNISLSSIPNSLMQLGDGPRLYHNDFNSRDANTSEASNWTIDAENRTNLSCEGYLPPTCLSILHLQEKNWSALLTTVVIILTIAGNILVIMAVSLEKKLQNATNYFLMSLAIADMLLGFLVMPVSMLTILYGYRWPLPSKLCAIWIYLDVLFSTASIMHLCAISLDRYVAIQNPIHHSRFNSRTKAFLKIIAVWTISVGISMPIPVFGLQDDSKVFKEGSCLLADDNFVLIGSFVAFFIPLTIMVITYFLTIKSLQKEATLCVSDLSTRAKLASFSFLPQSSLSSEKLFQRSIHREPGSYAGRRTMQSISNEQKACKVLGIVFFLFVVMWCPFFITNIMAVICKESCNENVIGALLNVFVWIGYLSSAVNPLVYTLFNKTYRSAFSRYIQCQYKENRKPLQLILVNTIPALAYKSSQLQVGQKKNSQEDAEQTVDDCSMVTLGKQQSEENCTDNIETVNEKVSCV
Serotonin 2 (5-HT2) receptor (Rattus norvegicus), sequence (P30994 whole entry, looked up, one chain of several): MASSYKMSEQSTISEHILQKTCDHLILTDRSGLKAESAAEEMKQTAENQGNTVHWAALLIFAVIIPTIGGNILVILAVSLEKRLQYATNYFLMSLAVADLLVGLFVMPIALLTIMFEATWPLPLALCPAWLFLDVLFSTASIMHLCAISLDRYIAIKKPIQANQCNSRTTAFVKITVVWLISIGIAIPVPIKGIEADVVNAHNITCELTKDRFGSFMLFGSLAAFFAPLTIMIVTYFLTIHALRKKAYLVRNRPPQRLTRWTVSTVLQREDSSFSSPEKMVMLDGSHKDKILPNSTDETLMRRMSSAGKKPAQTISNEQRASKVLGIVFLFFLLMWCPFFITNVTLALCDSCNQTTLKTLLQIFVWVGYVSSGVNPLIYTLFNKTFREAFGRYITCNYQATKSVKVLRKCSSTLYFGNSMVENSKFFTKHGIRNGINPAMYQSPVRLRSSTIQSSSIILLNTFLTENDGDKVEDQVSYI
D(1A) dopamine receptor, sequence (Q61616 whole entry): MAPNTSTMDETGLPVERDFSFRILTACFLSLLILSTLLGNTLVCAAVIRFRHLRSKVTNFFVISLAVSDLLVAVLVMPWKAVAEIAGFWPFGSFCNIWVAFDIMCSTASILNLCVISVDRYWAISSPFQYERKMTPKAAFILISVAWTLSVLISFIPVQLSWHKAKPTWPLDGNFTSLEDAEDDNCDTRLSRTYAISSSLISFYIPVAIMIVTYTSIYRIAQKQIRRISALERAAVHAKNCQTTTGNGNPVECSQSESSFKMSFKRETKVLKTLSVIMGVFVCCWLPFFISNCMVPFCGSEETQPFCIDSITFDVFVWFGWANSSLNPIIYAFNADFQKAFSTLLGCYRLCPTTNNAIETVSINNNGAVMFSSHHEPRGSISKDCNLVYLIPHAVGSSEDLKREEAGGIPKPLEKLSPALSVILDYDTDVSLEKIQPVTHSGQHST

Broadly, the Ki is the equilibrium dissociation constant of an inhibitor or competing ligand from its target. High values mean weaker binding, low ones tighter binding. As to `CN(c1ccccc1)C1CCN(CCCOc2ccc(F)cc2)CC1`, the results for the inhibition constant (Ki) in test [1], in test [3] and in test [4] were 2.87 µM, 110 nM and 32 nM, respectively. In addition, in test [2], the Ratio amounted to 90.

Consider `O=C(c1ccc(F)cc1)C1CCN(CCCOc2ccc(F)cc2)CC1`, for which the Ki in test [1] stood at 0.335 µM; in test [3], 285 nM; in test [4], 8 nM. In addition, the Ratio in test [2] came to 40.

`NCCCOc1ccc(F)cc1`: the inhibition constant (Ki) in test [1] was greater than 10 µM; in test [4], 1400 nM. For the same molecule, the Ratio in test [2] was greater than 5.

For `c1ccc(CCCCN2CCN(c3ccccc3)CC2)cc1`, the Ki in test [3] was 1 nM.

`O=C1NCN(c2ccccc2)C12CCN(CCCc1ccccc1)CC2`: the inhibition constant Ki was greater than 10 µM in test [1], 105 nM in test [3] and 230 nM in test [4]. For the same molecule, the Ratio in test [2] was greater than 30.

As for `O=C1NCN(c2ccccc2)C12CCN(CCCOc1ccc([N+](=O)[O-])cc1)CC2`, the figures for the Ki in test [1], in test [3] and in test [4] were greater than 10 µM, 1160 nM and 600 nM, respectively. Besides, the Ratio in test [2] is greater than 10.

For the molecule `O=C1NCN(c2ccccc2)C12CCN(CCCCc1ccccc1)CC2`, the Ki in test [1] is greater than 10 µM; in test [3], 85 nM; in test [4], 30 nM. Further, the Ratio in test [2] was greater than 300.

For the molecule `O=C(Nc1ccccc1)C1CCN(CCCOc2ccc(F)cc2)CC1`, the Ki is greater than 10 µM in test [1] and 95 nM in test [4]. Besides, the Ratio in test [2] is greater than 100.

Consider `NCCCC(=O)c1ccc(F)cc1`, for which the Ki was greater than 100 µM in test [1], greater than 100000 nM in test [3] and greater than 100000 nM in test [4].

Turning to `O=C1NCN(c2ccccc2)C12CCN(CCCCOc1ccccc1)CC2`, the Ki in test [1] was greater than 10 µM; in test [3], 30 nM; in test [4], 325 nM. The Ratio in test [2] is greater than 30.

For the molecule `O=C(CCCN1CCC2(CC1)C(=O)NCN2c1ccccc1)c1ccc(F)cc1` [SPIPERONE], the Ki in test [3] worked out at 49 nM.

`O=C(CCCN1CCC(C(=O)c2ccc(F)cc2)CC1)c1ccc(F)cc1` [LENPERONE] gave an inhibition constant Ki in test [3] of 305 nM.

Regarding `O=C1NCN(c2ccccc2)C12CCN(CCCOc1ccccc1)CC2`, the Ki in test [1] is greater than 10 µM; in test [3], 75 nM; in test [4], 5 nM. In test [2], the Ratio is greater than 2000.

On to `O=C1NCN(c2ccccc2)C12CCN(CCCOc1ccc(F)cc1)CC2` [SPIRAMIDE], for which the Ki worked out at 2530 nM on D(1A) dopamine receptor; 3 nM at D(2) dopamine receptor; 4.3 µM in test [1]; 50 nM in test [3]; 2 nM in test [4]. For the same molecule, in test [2], the Ratio was 2100.

Take `CN(C)CCCC(=O)c1ccc(F)cc1`: the Ki in test [1] came out at 3.3 µM; in test [4], 80 nM. The Ratio in test [2] stood at 40.

For the molecule `O=C1NCN(c2ccccc2)C12CCN(CCCCc1ccc(F)cc1)CC2`, the Ki in test [1] turned out to be 3.2 µM; in test [3], 110 nM; in test [4], 5 nM. Also, the Ratio in test [2] worked out at 650.

On to `O=C1NCN(c2ccccc2)C12CCN(CCc1ccccc1)CC2`, for which the Ki in test [1] is 6 µM; in test [3], 1020 nM; in test [4] it was 570 nM. Further, the Ratio in test [2] was found to be 10.

As to `O=C(CCCN1CCC(NC(=O)c2ccccc2)CC1)c1ccc(F)cc1`, the values for the Ki in test [1] and in test [4] were greater than 10 µM and 70 nM, respectively. Also, in test [2], the Ratio was greater than 140.

As to `COc1ccc(OCCCN2CCC3(CC2)C(=O)NCN3c2ccccc2)cc1`, the results for the Ki in test [1], in test [3] and in test [4] were greater than 10 µM, 445 nM and 1000 nM, respectively. In test [2], the Ratio is greater than 10.

Regarding `CN(C)CCCOc1ccc(F)cc1`, the inhibitory constant (Ki) was greater than 10 µM in test [1] and 295 nM in test [4]. For the same molecule, the Ratio in test [2] was greater than 30.

Regarding `O=C(CCCN1CCC(Cc2ccccc2)CC1)c1ccc(F)cc1`, the values for the Ki in test [1], in test [3] and in test [4] were 1.65 µM, 180 nM and 50 nM, respectively. The Ratio in test [2] is 35.

Regarding `O=C1NCN(c2ccccc2)C12CCNCC2`, the Ki in test [1] is greater than 10 µM; in test [3] it was greater than 10000 nM; in test [4] it was greater than 10000 nM.

On to `O=C(NC1CCN(CCCOc2ccc(F)cc2)CC1)c1ccccc1`, for which the Ki in test [1] was greater than 10 µM; in test [4], 70 nM. Besides, the Ratio in test [2] was greater than 140.

As to `O=C(CCCN1CCCCC1)c1ccc(F)cc1` [PRIMAPERONE], the Ki in test [1] is greater than 10 µM; in test [3] it was greater than 10000 nM; in test [4] it was 140 nM. Besides, in test [2], the Ratio was greater than 70.

For the molecule `Fc1ccc(OCCCN2CCC(Nc3ccccc3)CC2)cc1`, the Ki in test [1] was determined as 3.6 µM; in test [3], 120 nM; in test [4], 88 nM. Moreover, in test [2], the Ratio worked out at 40.
